Series [1] addresses Sodium-dependent serotonin transporter (Homo sapiens, UniProt P31645). Kind of series: Inhibition of 5-hydroxytryptamine reuptake.
A short description of series [2]: Partition coefficient (logD7.4). To be noted: octanol/water, pH 7.4.
Series [3] can be described thus: pA2 value for the effect in RSV model. The series is classed as functional. The procedure, abridged:
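Isolated rabbit saphenous vein segments were held in organ baths and given two cumulative sumatriptan concentration-response curves. The second curve was run after 60 min incubation with antagonist or vehicle. Apparent pA2 was derived from a single antagonist concentration in at least three preparations.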

Series [4] addresses T1, 5-hydroxytryptamine receptor 1A (Rattus norvegicus, UniProt P19327).
T1 sequence (P19327 whole entry): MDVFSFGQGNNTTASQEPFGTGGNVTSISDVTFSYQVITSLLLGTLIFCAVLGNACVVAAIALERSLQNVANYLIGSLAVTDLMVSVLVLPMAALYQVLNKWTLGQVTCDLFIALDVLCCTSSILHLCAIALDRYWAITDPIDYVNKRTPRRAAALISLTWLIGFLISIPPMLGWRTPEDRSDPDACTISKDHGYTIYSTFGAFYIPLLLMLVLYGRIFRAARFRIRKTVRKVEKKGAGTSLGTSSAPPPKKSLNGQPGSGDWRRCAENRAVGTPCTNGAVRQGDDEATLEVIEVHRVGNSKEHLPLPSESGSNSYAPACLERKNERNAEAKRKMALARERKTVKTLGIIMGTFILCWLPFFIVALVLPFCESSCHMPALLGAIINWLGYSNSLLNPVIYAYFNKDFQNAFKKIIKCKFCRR
The experiment in a line: Inhibition activity against 5-hydroxytryptamine 1A receptor in rat hippocampus membranes using radio binding assays. Format: cell membranes, Membrane. In short, it runs like this: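 Displacement of 0.5 nM [3H]8-OH-DPAT from 5-HT1A sites in rat hippocampal membranes, following a previously reported method. IC50 in nM, mean of at least 3 determinations ±SEM unless indicated otherwise.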

Series [5] has as its target Serotonin (5-HT) receptor (Homo sapiens) (UniProt P30939+P41595+Q13639+P28222+P46098+P08908+P28221+P28223+P28335+P28566+P34969+P50406+P47898+A5X5Y0+O95264+Q70Z44+Q8WXA8). The experiment in a line: 5-hydroxytryptamine level in K+ induced 5-hydroxytryptamine release in guinea pig cortex. Format: functional, tissue-based. The following applies: Cavia porcellus, target entry is the homologue from another species. The procedure, abridged: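 Guinea pig (male Dunkin-Hartley) cerebral cortex slices loaded with [3H]5-HT for 30 min, then superfused with oxygenated Krebs solution. Two 4-min 30 mM K+ pulses at 68 and 108 min (S1, S2). Sumatriptan 3 µM, alone or with test compound at 30 nM, 300 nM or 3 µM, given before and during S2. Tabulated value is at 300 nM, reported as % of control S2/S1 ratio; mean (SEM) of 3-4 determinations.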

Series [6] has as its target 5-hydroxytryptamine receptor 1B (Rattus norvegicus, UniProt P28564). Kind of series: Inhibition affinity against 5-HT-1B receptor in rat frontal cortex using radio binding assay. Format: tissue-based.
Series [7] can be described thus: Partition coefficient (logP). The following applies: octanol/water.

5-hydroxytryptamine receptor 1B, sequence (P28564 whole entry): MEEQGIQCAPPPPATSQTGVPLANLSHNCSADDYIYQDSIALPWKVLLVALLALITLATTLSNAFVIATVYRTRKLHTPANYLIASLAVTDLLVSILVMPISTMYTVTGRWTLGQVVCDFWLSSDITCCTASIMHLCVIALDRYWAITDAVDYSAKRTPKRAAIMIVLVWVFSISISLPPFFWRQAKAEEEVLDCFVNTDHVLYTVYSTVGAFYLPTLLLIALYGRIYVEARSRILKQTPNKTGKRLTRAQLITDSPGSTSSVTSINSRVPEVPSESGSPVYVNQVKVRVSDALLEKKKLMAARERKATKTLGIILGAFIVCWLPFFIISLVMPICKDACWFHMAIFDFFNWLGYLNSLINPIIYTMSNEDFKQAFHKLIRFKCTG
Sodium-dependent serotonin transporter, sequence (P31645 whole entry): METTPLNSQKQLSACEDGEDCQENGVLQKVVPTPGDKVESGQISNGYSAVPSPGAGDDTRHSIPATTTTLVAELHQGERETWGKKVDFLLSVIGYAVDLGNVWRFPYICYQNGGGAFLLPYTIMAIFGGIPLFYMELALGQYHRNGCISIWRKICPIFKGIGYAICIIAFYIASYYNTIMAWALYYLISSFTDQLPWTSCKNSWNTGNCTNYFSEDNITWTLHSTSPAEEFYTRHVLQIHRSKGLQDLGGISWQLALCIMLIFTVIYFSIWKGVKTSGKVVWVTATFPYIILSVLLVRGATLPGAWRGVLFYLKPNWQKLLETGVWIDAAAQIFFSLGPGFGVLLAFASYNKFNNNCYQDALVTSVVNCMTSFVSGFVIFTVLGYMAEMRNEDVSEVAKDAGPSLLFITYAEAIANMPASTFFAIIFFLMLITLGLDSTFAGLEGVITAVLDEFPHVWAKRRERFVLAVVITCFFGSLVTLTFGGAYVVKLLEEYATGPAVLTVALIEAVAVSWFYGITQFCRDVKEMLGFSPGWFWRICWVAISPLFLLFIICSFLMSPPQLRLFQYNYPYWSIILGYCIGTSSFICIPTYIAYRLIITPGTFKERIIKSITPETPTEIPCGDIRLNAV

As to `Cc1nnc(-c2ccc(-c3ccc(C(=O)Nc4ccc(OS(C)(=O)=O)c(N5CCN(C)CC5)c4)cc3)c(C)c2)o1`, the values for the IC50 in series [1], in series [4] and in series [6] were 3800 nM, 7000 nM and 70 nM, respectively. In addition, the logD in series [2] was 2.96. Further, the pA2 in series [3] was found to be 8.3. In series [5], this compound came in with a Control of 166%. Further, the logP in series [7] stood at 3.38.
As to `Cc1nc(-c2ccc(-c3ccc(C(=O)Nc4ccc(OS(=O)(=O)C(F)(F)F)c(N5CCN(C)CC5)c4)cc3)c(C)c2)no1`, the IC50 in series [1] is over 1000 nM; in series [4] it was over 10000 nM; in series [6] it was 700 nM. The logD in series [2] was 5.64. Besides, in series [7], the logP stood at 6.06.
With `COc1ccc(NC(=O)c2ccc(-c3ccc(-c4nnc(C)o4)cc3C)cc2)cc1N1CCN(C)CC1`, the IC50 was over 1000 nM in series [1], over 1000 nM in series [4] and 0.93 nM in series [6]. The compound also registered a pA2 in series [3] of 9.1. The same compound gave a Control in series [5] of 147%.
On to `COc1ccc(NS(=O)(=O)c2ccc(-c3ccc(-c4nnc(C)o4)cc3C)cc2)cc1N1CCN(C)CC1`, for which the values for the IC50 in series [1], in series [4] and in series [6] were over 1000 nM, 700 nM and 60 nM, respectively. Also, the logD in series [2] turned out to be 3.6. In series [3], the pA2 turned out to be 7. Moreover, the Control in series [5] was 155%. In series [7], this compound returned a logP of 4.04.
As for `COc1ccc(NC(=O)c2ccc(-c3ccc(-c4noc(C)n4)cc3C)cc2)cc1N1CCN(C)CC1` [GR-127935], the IC50 in series [1] was determined as 1000 nM; in series [4], 425 nM; in series [6], 1.6 nM. For the same compound, the logD in series [2] is 4.48. In series [3], this compound had a pA2 of 9.9. This compound gave a logP in series [7] of 4.9.
`Cc1nc(-c2ccc(-c3ccc(C(=O)N4CCc5cc6c(cc54)C4(CCN(C)CC4)CO6)cc3)c(C)c2)no1` [SB-224289]: the IC50 worked out at 4700 nM in series [1] and 2 nM in series [6]. In series [2], this compound returned a logD of 4.64. Also, in series [3], the pA2 stood at 7.4. Besides, the Control in series [5] came out at 134%. The logP in series [7] turned out to be 6.29.
For `Cc1nc(-c2ccc(-c3ccc(C(=O)Nc4ccc(OCCF)c(N5CCN(C)CC5)c4)cc3)c(C)c2)no1`, the values for the concentration for half-maximal inhibition (IC50) in series [1], in series [4] and in series [6] were 900 nM, 5000 nM and 10 nM, respectively. The compound further registered a logD in series [2] of 4.91. This compound came in with a pA2 in series [3] of 8.3. The Control in series [5] was found to be 107%. For the same compound, the logP in series [7] stood at 5.33.
Take `COc1ccc(NC(=O)c2ccc(-c3ccc(C(=N)N)cc3C)cc2)cc1N1CCN(C)CC1`: the IC50 in series [1] stood at 407 nM; in series [4] it was 23 nM; in series [6] it was 0.5 nM. For the same compound, the logD in series [2] was -0.35. The same compound yielded a pA2 in series [3] of 9.6. This compound registered a Control in series [5] of 155%. In addition, in series [7], the logP was determined as 3.61.
As for `Cc1nc(-c2ccc(-c3ccc(C(=O)Nc4ccc(O)c(N5CCN(C)CC5)c4)cc3)c(C)c2)no1`, the IC50 in series [1] was over 1000 nM; in series [4] it was over 1000 nM; in series [6], 7.3 nM. The compound also yielded a log distribution coefficient (logD) in series [2] of 3.91. For the same compound, in series [3], the pA2 was found to be 7.3. In series [5], the Control was 122%. This compound gave a logP in series [7] of 4.33.
`COc1ccc(NC(=O)c2ccc(-c3ccc(C(N)=O)cc3C)cc2)cc1N1CCN(C)CC1`: the IC50 in series [1] is over 1000 nM; in series [4], 57 nM; in series [6] it was 1.3 nM. In series [2], this compound returned a logD of 3.18. For the same compound, the pA2 in series [3] was found to be 10. In series [5], this compound showed a Control of 162%. Further, the logP in series [7] was 3.6.
With `Cc1nnc(-c2ccc(-c3ccc(C(=O)Nc4ccc(O)c(N5CCN(C)CC5)c4)cc3)c(C)c2)o1`, the IC50 in series [1] is 4700 nM; in series [4], over 100 nM; in series [6], 6.3 nM. This compound also gave a logD in series [2] of 3.12. For the same compound, the pA2 in series [3] is 8. The Control in series [5] was 147%. This compound also gave a logP in series [7] of 3.54.

Values taken from ChEMBL document CHEMBL1133697, “New selective and potent 5-HT(1B/1D) antagonists: chemistry and pharmacological evaluation of N-piperazinylphenyl biphenylcarboxamides and biphenylsulfonamides” (J Med Chem, 2000).
